Shown are actives, neighbours in structure and some others; about 3.4% of the full set was active somewhere.
VIM-2 inhibitor: VIM-2 metallo-beta-lactamase inhibitors, primary screen, biochemical, epi-absorbance readout, Pseudomonas aeruginosa enzyme; purified VIM-2, nitrocefin hydrolysis, epi-absorbance fluorescence; inhibition, % at 5.6 µM; actives 0.89% (n = 290,000); AID 1527, 2009;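 active = inhibition above the mean of all tested compounds plus 3 SD, cutoff set per screening run, cut at about 7.5% in these data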;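 also: red hydrolysis product quenches plate fluorescence so inhibitors raise well fluorescence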
TMEM16A act: TMEM16A chloride channel activators or potentiators, primary screen, cell-based, HTS; B-score at 10 µM; actives 0.3% (n = 340,000); HEK293 TMEM16A/YFP-H148Q/I152L, iodide quench fluorescence; stronger effect = lower value; Anoctamin-1 (Mus musculus), Q8BHY3; AID 623877, 2012;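 active = fluorescence-ratio B-score plate-corrected deviation score at least 3 library SD below zero, with starting fluorescence score within 5 deviations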;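 also: channel opened by trigger with iodide after compound preincubation; score built on the fluorescence ratio of max minus min over baseline; more negative score means more quench and so TMEM16A activation or potentiation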
Target sequence (Q8BHY3 whole entry, looked up): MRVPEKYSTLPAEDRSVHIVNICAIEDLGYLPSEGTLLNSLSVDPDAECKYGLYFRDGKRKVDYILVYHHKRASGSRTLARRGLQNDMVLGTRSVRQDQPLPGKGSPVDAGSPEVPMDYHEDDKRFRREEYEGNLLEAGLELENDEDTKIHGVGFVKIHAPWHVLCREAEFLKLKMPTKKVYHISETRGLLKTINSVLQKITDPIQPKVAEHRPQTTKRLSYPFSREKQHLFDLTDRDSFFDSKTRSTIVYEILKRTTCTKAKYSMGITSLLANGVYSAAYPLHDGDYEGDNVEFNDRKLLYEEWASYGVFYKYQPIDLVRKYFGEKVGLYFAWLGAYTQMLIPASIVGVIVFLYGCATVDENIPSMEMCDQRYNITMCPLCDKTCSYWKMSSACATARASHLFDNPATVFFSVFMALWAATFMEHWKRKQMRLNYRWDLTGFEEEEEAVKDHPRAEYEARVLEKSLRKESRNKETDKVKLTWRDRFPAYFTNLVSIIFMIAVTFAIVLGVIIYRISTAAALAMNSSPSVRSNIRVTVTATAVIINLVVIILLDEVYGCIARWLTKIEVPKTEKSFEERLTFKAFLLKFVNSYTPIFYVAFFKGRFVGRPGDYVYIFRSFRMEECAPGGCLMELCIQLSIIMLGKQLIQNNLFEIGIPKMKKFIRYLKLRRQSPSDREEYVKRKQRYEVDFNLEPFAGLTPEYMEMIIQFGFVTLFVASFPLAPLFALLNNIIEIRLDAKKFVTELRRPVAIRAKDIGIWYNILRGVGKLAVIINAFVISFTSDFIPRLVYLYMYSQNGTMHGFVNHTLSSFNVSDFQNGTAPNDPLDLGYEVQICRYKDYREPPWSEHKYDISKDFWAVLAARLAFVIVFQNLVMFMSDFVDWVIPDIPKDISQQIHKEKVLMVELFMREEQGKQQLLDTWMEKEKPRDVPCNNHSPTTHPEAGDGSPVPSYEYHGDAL
TMEM16A inh: TMEM16A chloride channel inhibitors, primary screen, cell-based, HTS; Anoctamin-1 (Mus musculus), Q8BHY3; HEK293 TMEM16A/YFP iodide influx fluorescence, ionomycin; normalized B-score (activity score, 25-100; higher = stronger inhibition) at 10 µM; actives 1.2% (n = 310,000); AID 588511, 2011;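 active = ratio plate-corrected score three or more library SD toward inhibition, starting fluorescence score within five deviations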;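 also: score derived from kinetic fluorescence span divided by baseline fluorescence per well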
CHT inh: inhibitors of human choline transporter CHT | CHT-expressing cells, membrane potential dye, choline response; stronger effect = lower value | B-score at 10 µM | actives 0.86% (n = 310,000) | AID 488975, 2010;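 active = B-score over 3 SD under the library average, and starting fluorescence ratio not unusually high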;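 also: choline stimulus applied at its EC90 after an EC20 pre-addition; B-score computed on integrated fluorescence ratio after choline addition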
IMP-1 inh: IMP-1 metallo-beta-lactamase inhibitors, primary screen, biochemical, epi-absorbance readout, Pseudomonas aeruginosa enzyme | purified IMP-1, nitrocefin hydrolysis, epi-absorbance fluorescence | inhibition, % at 5.6 µM | actives 0.45% (n = 290,000) | AID 1556, 2009;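 active = inhibition above the mean plus 3 SD of all compounds in the same screening run, cut at about 4.5% in these data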
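System – purified recombinant IMP-1 beta-lactamase · Input – IMP-1 dispensed at 0.2 nM · Timing – 15 min preincubation plus 25 min reaction at 25 °C · Signal – Epi-absorbance fluorescence, 480 nm excitation, 530 nm emission · Measure – percent IMP-1 inhibition derived from blank-referenced optical density · Controls – Enzyme-plus-DMSO low control, enzyme-free DMSO high control · Replication – singlicate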
CHT allo act: CHT positive allosteric modulators, primary screen, cell-based, membrane potential dye, choline EC20 | B-score at 10 µM | CHT-expressing cells; stronger effect = higher value; LV-AA mutant CHT in HEK293 cells | High affinity choline transporter 1 (Homo sapiens), Q9GZV3 | AID 488977, 2010 | actives 0.49% (n = 310,000);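 active = initial fluorescence not abnormally high and integrated response B-score, plate-corrected, over 3 SD above library mean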
CHT inh conf: CHT inhibitors, confirmation, cell-based, membrane potential dye, duplicate; actives 70% (n = 2,400); CHT-expressing cells, choline membrane potential dye; LV-to-AA substituted CHT, HEK293 cells; CHT activity remaining % of control (stronger effect = lower value), % at 10 µM; AID 493221, 2011; shares compounds with CHT inh;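 active = choline transporter activity left, mean of duplicates at 10 µM, below buffer-only control mean minus 3 SD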;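 also: depolarization triggered by choline at its EC90 following an EC20 pre-addition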
HEK293 CHT ctr: membrane potential effects in parental HEK293, counter-screen for CHT inhibitor project, cell-based, membrane potential dye; membrane potential ratio readout (active if shifted either direction beyond buffer ±3SD; no single direction) at 10 µM; shares compounds with CHT inh; actives 4% (n = 2,400); choline response; active = decrease or increase beyond buffer ±3SD;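 also: parental cells lack the transporter so any hit is non-specific; ratio is peak minus trough fluorescence over baseline after EC90 choline challenge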
Large screens that a line does not name were inactive (follow-up assays come after a bar, where shown).

Cc1cc(N=Nc2ccccc2)c(NCC(O)C(O)C(O)CO)cc1C (configuration not stated)	CHT inh -11 | CHT inh conf 30% | HEK293 CHT ctr inactive
Cc1n[nH]c(C)c1S(=O)(=O)N1CCCC(C(=O)N2CCN(c3ccc(Cl)cc3)CC2)C1 (configuration not stated)	CHT inh -5.22 | CHT inh conf inactive | HEK293 CHT ctr inactive
Cc1ccccc1OCCC(=O)NNC(=O)c1ccccc1F	none (no result: VIM-2 inhibitor, TMEM16A inh, CHT inh, IMP-1 inh, CHT allo act)
CC(C(=O)Nc1ccc2c(c1)OCCO2)N(C)CC(=O)Nc1ccccc1Br (configuration not stated)	none (no result: VIM-2 inhibitor, TMEM16A inh, CHT inh, IMP-1 inh, CHT allo act)
CCc1ccc(NC(=O)N2CCN(C(=O)C3CCCO3)CC2)cc1 (configuration not stated)	none
O=C(COC(=O)c1ccc(S(=O)(=O)C(F)F)cc1)Nc1cccnc1Cl	none (no result: VIM-2 inhibitor, IMP-1 inh)
Cc1noc(C)c1CN1C(=O)NC2(CCc3ccccc3C2)C1=O (configuration not stated)	none
CCc1cc(=O)oc2c3c(cc(OCC(=O)NC4CC4)c12)OC(C)(C)CC3	none
Cc1c(Cl)c(C(=O)N2CCCCCC2)nn1C	none
Cn1cnc2c(cnn2C)c1=N	none (no result: VIM-2 inhibitor, TMEM16A inh, CHT inh, IMP-1 inh, CHT allo act)
COc1ccc(NC(=O)COC(=O)CN2C(=O)c3ccccc3C2=O)cc1	none (no result: VIM-2 inhibitor, TMEM16A inh, CHT inh, IMP-1 inh, CHT allo act)
CCOC(=O)N/N=C/c1ccc(OCCSc2ccc(Cl)cc2)c(OCC)c1	CHT inh -5 | CHT inh conf inactive | HEK293 CHT ctr inactive
O=C(OCCCOC(=O)c1ccc(O)cc1)c1ccc(O)cc1	none
CN(C(=O)c1cc(S(=O)(=O)N2CCCCC2)c[nH]1)C1CCCCC1	CHT inh -5.1 | CHT inh conf inactive | HEK293 CHT ctr inactive
Cc1cc(C)c(CC(=O)c2ccccc2)c(C)c1	none (no result: VIM-2 inhibitor, TMEM16A inh, CHT inh, IMP-1 inh, CHT allo act)
COc1ccc(C(CCN2CCCCC2)c2c(OC)cc(OC)c3c(-c4ccccc4)cc(=O)oc23)cc1 (configuration not stated)	CHT inh -7.1 (no result: VIM-2 inhibitor, IMP-1 inh) | CHT inh conf 38% | HEK293 CHT ctr inactive
Cc1csc(NC(=O)CSc2nnc(-c3ccoc3C)n2CCc2ccccc2)n1	none
N#CC1(NC(=O)CSc2nnc(-c3ccccc3F)o2)CCCCC1	none (no result: VIM-2 inhibitor, IMP-1 inh)
COc1cc(NC2CCCCC2O)c2nc(-c3ccc(Cl)cc3)ccc2c1 (configuration not stated)	CHT inh -8.38 | CHT inh conf 49.2% | HEK293 CHT ctr inactive
N#Cc1ccccc1COC(=O)c1cccnc1N	CHT inh -5.7 | CHT inh conf 65% | HEK293 CHT ctr inactive
CC(C(=O)NC1CCCCCC1)N(c1ccccc1)S(C)(=O)=O (configuration not stated)	CHT inh -12 | CHT inh conf inactive | HEK293 CHT ctr inactive
O=C(Nc1ccc(S(=O)(=O)NC2=NCCCCC2)cc1)C1COc2ccccc2O1 (configuration not stated)	CHT inh -5.1 | CHT inh conf 40% | HEK293 CHT ctr inactive
Cn1c(-c2ccccc2)c(C(=O)CCl)c2ccccc21	none (no result: TMEM16A inh, CHT inh, CHT allo act)
CCCCn1c(SCC(=O)N2CCN(c3ccccc3)CC2)nc2ccsc2c1=O	CHT inh -5.7 | CHT inh conf inactive | HEK293 CHT ctr inactive
CCN(CC)S(=O)(=O)c1cc(C(=O)Nc2nncs2)c(Cl)cc1Cl	CHT inh -9.5 | CHT inh conf 50% | HEK293 CHT ctr inactive
CCOC(=O)c1c(NC(=O)C2C3C=CC(C3)C2C(=O)O)sc2c1CCC(CC)C2 (configuration not stated)	CHT inh -5 | CHT inh conf 27% | HEK293 CHT ctr inactive
CC(C)(C)NC(=O)c1ccccc1NC(=O)C1CC(=O)N(C2CCCCC2)C1 (configuration not stated)	none
Cc1nn(CC2CC2)c(=O)n1-c1ccc(Oc2ccccc2)cc1	CHT inh -12 | CHT inh conf 59% | HEK293 CHT ctr inactive
CCCCN(C)CCNC(=O)CN1C(=O)CSc2ccc(S(=O)(=O)N3CCCC3)cc21	CHT inh -5.7 | CHT inh conf 58% | HEK293 CHT ctr inactive
CCCCNC(=O)/C(C#N)=C/c1ccc(-c2ccc(S(=O)(=O)N3CCOCC3)cc2)o1	CHT inh -5 | CHT inh conf 69% | HEK293 CHT ctr inactive
CCCCNC(=O)Nc1c(C(=O)OC)[nH]c2ccc(C)cc12	CHT inh -6.9 | CHT inh conf inactive | HEK293 CHT ctr inactive
CCN(CC(=O)NCc1cccs1)C(=O)c1ccc(OC)c(OC)c1	none (no result: VIM-2 inhibitor, IMP-1 inh)
Cc1ccc(C(=O)Nc2ccc(S(=O)(=O)NC3=NCCCCC3)cc2)c(C)c1	CHT inh -5.9 (no result: VIM-2 inhibitor, IMP-1 inh) | CHT inh conf 19% | HEK293 CHT ctr inactive
O=C(CN1CCN(c2ccccc2)CC1)Nc1scc2c1c(=O)oc1ccccc12	none
COc1ccc(N2CCN(C(=O)CSc3nnc4c5cc(C)ccc5n(C)c4n3)CC2)cc1	none
O=C1C2CC=CCC2C(=O)N1c1ccc(NCCc2ccc(Cl)cc2)c([N+](=O)[O-])c1 (configuration not stated)	none
COc1ccc(C(=O)OCC2CC(c3ccccc3)=NO2)cc1OC (configuration not stated)	none
CCOC(=O)N1CCC(NC(=O)C2CCCN(Cc3nc(-c4cccc(Cl)c4)oc3C)C2)CC1 (configuration not stated)	CHT inh -6.4 | CHT inh conf 51% | HEK293 CHT ctr inactive
Cc1ccccc1OCc1nnc(SCC(=O)O)n1-c1cccc(Cl)c1	none
COCCNC(=O)c1cn(C)c2ccc(S(=O)(=O)N3CCCCC3)cc2c1=O	none
Cc1occc1-c1nnc(SCC(=O)Nc2nccs2)n1CCc1ccccc1	CHT inh -6.5 (no result: TMEM16A act) | CHT inh conf inactive | HEK293 CHT ctr inactive
O=C(NCc1cc([N+](=O)[O-])ccc1O)c1cccnc1Sc1ccccc1Cl	none
CC(C)(C)NC(=O)NC(=O)CSc1ccc(S(=O)(=O)N2CCCCC2)cn1	none (no result: VIM-2 inhibitor, TMEM16A inh, CHT inh, IMP-1 inh, CHT allo act)
CC1C(=O)C(C)C(c2cc(Cl)ccc2O)NC1c1cc(Cl)ccc1O (configuration not stated)	none
